Source: ChEMBL document CHEMBL1134857, “The synthesis and biological evaluation of a novel series of antimicrobials of the oxazolidinone class” (Bioorg Med Chem Lett, 2002)
Converted amounts (≈) assume the structure as drawn.

Each compound was assayed on Streptococcus pneumoniae (assay: Minimum inhibitory concentration measured against Streptococcus pneumoniae).
Format: functional

Compound	MIC [µg/mL]
CC(=O)NC[C@H]1CN(c2ccc(/C=C(\Br)c3ccc(C(C)=O)cc3)c(F)c2)C(=O)O1	1 (≈ 2.1 µM)
CC(=O)NC[C@H]1CN(c2ccc(/C=C(\F)c3nnn(C)n3)c(F)c2)C(=O)O1	2 (≈ 5.29 µM)
CC(=O)NC[C@H]1CN(c2ccc(/C=C(\F)c3nccs3)c(F)c2)C(=O)O1	2 (≈ 5.27 µM)
CC(=O)NC[C@H]1CN(c2ccc(/C=C(\Br)c3cccc(N)c3)c(F)c2)C(=O)O1	2 (≈ 4.46 µM)
CC(=O)NC[C@H]1CN(c2ccc(/C=C(\Br)c3ccc(C#N)cc3)c(F)c2)C(=O)O1	0.5 (≈ 1.09 µM)
CC(=O)NC[C@H]1CN(c2ccc(/C=C(\Br)c3ccccc3C#N)c(F)c2)C(=O)O1	2 (≈ 4.36 µM)
CC(=O)NC[C@H]1CN(c2ccc(/C=C(\F)c3cccc(C(C)=O)c3)c(F)c2)C(=O)O1	1 (≈ 2.41 µM)
CC(=O)NC[C@H]1CN(c2ccc(/C=C(\Br)c3cccnc3)c(F)c2)C(=O)O1	1 (≈ 2.3 µM)
COc1ccncc1/C(Br)=C/c1ccc(N2C[C@H](CNC(C)=O)OC2=O)cc1F	2 (≈ 4.31 µM)

These compounds were tested on Moraxella catarrhalis (assay: Minimum inhibitory concentration measured against Moraxella catarrhalis).
Format: functional

Compound	MIC [µg/mL]
CC(=O)NC[C@H]1CN(c2ccc(/C=C(\Br)c3ccc(C(C)=O)cc3)c(F)c2)C(=O)O1	128 (≈ 269 µM)
CC(=O)NC[C@H]1CN(c2ccc(/C=C(\F)c3nnn(C)n3)c(F)c2)C(=O)O1	32 (≈ 84.6 µM)
CC(=O)NC[C@H]1CN(c2ccc(/C=C(\F)c3nccs3)c(F)c2)C(=O)O1	8 (≈ 21.1 µM)
CC(=O)NC[C@H]1CN(c2ccc(/C=C(\Br)c3cccc(N)c3)c(F)c2)C(=O)O1	8 (≈ 17.8 µM)
CC(=O)NC[C@H]1CN(c2ccc(/C=C(\Br)c3ccc(C#N)cc3)c(F)c2)C(=O)O1	> 128
CC(=O)NC[C@H]1CN(c2ccc(/C=C(\Br)c3ccccc3C#N)c(F)c2)C(=O)O1	128 (≈ 279 µM)
CC(=O)NC[C@H]1CN(c2ccc(/C=C(\F)c3cccc(C(C)=O)c3)c(F)c2)C(=O)O1	> 128
CC(=O)NC[C@H]1CN(c2ccc(/C=C(\Br)c3cccnc3)c(F)c2)C(=O)O1	8 (≈ 18.4 µM)
COc1ccncc1/C(Br)=C/c1ccc(N2C[C@H](CNC(C)=O)OC2=O)cc1F	32 (≈ 68.9 µM)

The compounds below were run on Staphylococcus epidermidis (assay: Minimum inhibitory concentration measured against Staphylococcus epidermidis).
Format: functional

Compound	MIC [µg/mL]
CC(=O)NC[C@H]1CN(c2ccc(/C=C(\Br)c3ccc(C(C)=O)cc3)c(F)c2)C(=O)O1	64 (≈ 135 µM)
CC(=O)NC[C@H]1CN(c2ccc(/C=C(\F)c3nnn(C)n3)c(F)c2)C(=O)O1	1 (≈ 2.64 µM)
CC(=O)NC[C@H]1CN(c2ccc(/C=C(\F)c3nccs3)c(F)c2)C(=O)O1	2 (≈ 5.27 µM)
CC(=O)NC[C@H]1CN(c2ccc(/C=C(\Br)c3cccc(N)c3)c(F)c2)C(=O)O1	1 (≈ 2.23 µM)
CC(=O)NC[C@H]1CN(c2ccc(/C=C(\Br)c3ccc(C#N)cc3)c(F)c2)C(=O)O1	1 (≈ 2.18 µM)
CC(=O)NC[C@H]1CN(c2ccc(/C=C(\Br)c3ccccc3C#N)c(F)c2)C(=O)O1	4 (≈ 8.73 µM)
CC(=O)NC[C@H]1CN(c2ccc(/C=C(\F)c3cccc(C(C)=O)c3)c(F)c2)C(=O)O1	1 (≈ 2.41 µM)
CC(=O)NC[C@H]1CN(c2ccc(/C=C(\Br)c3cccnc3)c(F)c2)C(=O)O1	1 (≈ 2.3 µM)
COc1ccncc1/C(Br)=C/c1ccc(N2C[C@H](CNC(C)=O)OC2=O)cc1F	4 (≈ 8.62 µM)

What follows are compounds tested on Staphylococcus aureus (assay: Minimum inhibitory concentration measured against Staphylococcus aureus).
Format: functional

Compound	MIC [µg/mL]
CC(=O)NC[C@H]1CN(c2ccc(/C=C(\Br)c3ccc(C(C)=O)cc3)c(F)c2)C(=O)O1	64 (≈ 135 µM)
CC(=O)NC[C@H]1CN(c2ccc(/C=C(\F)c3nnn(C)n3)c(F)c2)C(=O)O1	8 (≈ 21.1 µM)
CC(=O)NC[C@H]1CN(c2ccc(/C=C(\F)c3nccs3)c(F)c2)C(=O)O1	2 (≈ 5.27 µM)
CC(=O)NC[C@H]1CN(c2ccc(/C=C(\Br)c3cccc(N)c3)c(F)c2)C(=O)O1	2 (≈ 4.46 µM)
CC(=O)NC[C@H]1CN(c2ccc(/C=C(\Br)c3ccc(C#N)cc3)c(F)c2)C(=O)O1	4 (≈ 8.73 µM)
CC(=O)NC[C@H]1CN(c2ccc(/C=C(\Br)c3ccccc3C#N)c(F)c2)C(=O)O1	16 (≈ 34.9 µM)
CC(=O)NC[C@H]1CN(c2ccc(/C=C(\F)c3cccc(C(C)=O)c3)c(F)c2)C(=O)O1	0.5 (≈ 1.21 µM)
CC(=O)NC[C@H]1CN(c2ccc(/C=C(\Br)c3cccnc3)c(F)c2)C(=O)O1	2 (≈ 4.61 µM)
COc1ccncc1/C(Br)=C/c1ccc(N2C[C@H](CNC(C)=O)OC2=O)cc1F	8 (≈ 17.2 µM)

Species on record: Rattus norvegicus
Experiment: Inhibition of mitochondrial protein synthesis (MPS) in rat heart mitochondria
Format: functional
Procedure, shortened: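 Rat heart mitochondria were incubated at 1 mg/mL protein (Bradford) in buffer with translation components (ADP, amino acids). Incorporation of S35 methionine was followed for 1 h at 30 °C, then quenched with cold 5% TCA/5 mM methionine. Triplicate aliquots were filtered, washed and counted. Compounds were tested at 6–7 concentrations, ≤1% organic. IC50 came from the linear portion of the percent-of-control curve, as the mean of ≥2 experiments.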

Compound	IC50 [µM]
CC(=O)NC[C@H]1CN(c2ccc(/C=C(\F)c3nnn(C)n3)c(F)c2)C(=O)O1	4.9
CC(=O)NC[C@H]1CN(c2ccc(/C=C(\Br)c3ccc(C#N)cc3)c(F)c2)C(=O)O1	76
CC(=O)NC[C@H]1CN(c2ccc(/C=C(\Br)c3ccccc3C#N)c(F)c2)C(=O)O1	36
CC(=O)NC[C@H]1CN(c2ccc(/C=C(\F)c3cccc(C(C)=O)c3)c(F)c2)C(=O)O1	69
CC(=O)NC[C@H]1CN(c2ccc(/C=C(\Br)c3cccnc3)c(F)c2)C(=O)O1	12

The compounds below were run against T1, Amine oxidase [flavin-containing] B (Rattus norvegicus, UniProt P19643) (assay: Inhibition of Monoamine oxidase B in rat primary hepatocytes).
T1 sequence (P19643 whole entry): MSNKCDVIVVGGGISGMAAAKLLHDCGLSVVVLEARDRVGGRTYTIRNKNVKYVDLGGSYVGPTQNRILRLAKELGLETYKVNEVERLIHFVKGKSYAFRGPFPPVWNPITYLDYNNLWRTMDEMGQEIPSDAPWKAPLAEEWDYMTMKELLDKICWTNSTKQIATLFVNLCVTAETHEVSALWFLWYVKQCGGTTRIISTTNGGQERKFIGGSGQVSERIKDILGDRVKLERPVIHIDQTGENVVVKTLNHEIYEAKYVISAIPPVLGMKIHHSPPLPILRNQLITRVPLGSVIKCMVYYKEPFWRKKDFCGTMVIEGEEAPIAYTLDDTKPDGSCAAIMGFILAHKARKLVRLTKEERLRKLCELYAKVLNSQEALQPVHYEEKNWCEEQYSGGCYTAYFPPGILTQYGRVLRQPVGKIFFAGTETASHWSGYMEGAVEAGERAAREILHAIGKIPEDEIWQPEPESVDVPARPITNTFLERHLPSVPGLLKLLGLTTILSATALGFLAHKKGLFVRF
Format: cell-based, Hepatocyte

Compound	IC50 [µM]
CC(=O)NC[C@H]1CN(c2ccc(/C=C(\F)c3nnn(C)n3)c(F)c2)C(=O)O1	> 300
CC(=O)NC[C@H]1CN(c2ccc(/C=C(\F)c3nccs3)c(F)c2)C(=O)O1	< 9.4
CC(=O)NC[C@H]1CN(c2ccc(/C=C(\Br)c3ccc(C#N)cc3)c(F)c2)C(=O)O1	> 150
CC(=O)NC[C@H]1CN(c2ccc(/C=C(\Br)c3ccccc3C#N)c(F)c2)C(=O)O1	> 150
CC(=O)NC[C@H]1CN(c2ccc(/C=C(\F)c3cccc(C(C)=O)c3)c(F)c2)C(=O)O1	> 300
CC(=O)NC[C@H]1CN(c2ccc(/C=C(\Br)c3cccnc3)c(F)c2)C(=O)O1	121

These compounds were tested on Enterococcus faecium (assay: Minimum inhibitory concentration measured against Enterococcus faecium).
Format: functional

Compound	MIC [µg/mL]
CC(=O)NC[C@H]1CN(c2ccc(/C=C(\Br)c3ccc(C(C)=O)cc3)c(F)c2)C(=O)O1	32 (≈ 67.3 µM)
CC(=O)NC[C@H]1CN(c2ccc(/C=C(\F)c3nnn(C)n3)c(F)c2)C(=O)O1	4 (≈ 10.6 µM)
CC(=O)NC[C@H]1CN(c2ccc(/C=C(\F)c3nccs3)c(F)c2)C(=O)O1	2 (≈ 5.27 µM)
CC(=O)NC[C@H]1CN(c2ccc(/C=C(\Br)c3cccc(N)c3)c(F)c2)C(=O)O1	2 (≈ 4.46 µM)
CC(=O)NC[C@H]1CN(c2ccc(/C=C(\Br)c3ccc(C#N)cc3)c(F)c2)C(=O)O1	2 (≈ 4.36 µM)
CC(=O)NC[C@H]1CN(c2ccc(/C=C(\Br)c3ccccc3C#N)c(F)c2)C(=O)O1	4 (≈ 8.73 µM)
CC(=O)NC[C@H]1CN(c2ccc(/C=C(\F)c3cccc(C(C)=O)c3)c(F)c2)C(=O)O1	2 (≈ 4.83 µM)
CC(=O)NC[C@H]1CN(c2ccc(/C=C(\Br)c3cccnc3)c(F)c2)C(=O)O1	2 (≈ 4.61 µM)
COc1ccncc1/C(Br)=C/c1ccc(N2C[C@H](CNC(C)=O)OC2=O)cc1F	2 (≈ 4.31 µM)
